Eight molecules from ChEMBL document CHEMBL1133453, “Further studies on nociceptin-related peptides: discovery of a new chemical template with antagonist activity on the nociceptin receptor” (J Med Chem, 2000) can be followed below.

Calls of active or inactive are those of the source. The rule behind the calls is not given here. Numbered stars: 1 amine (or outer) side, 2 acyl side, 3 side chain; on linkers, the order of the positions; unused ones are H or OH. Square brackets hold non-standard residues; d marks the D form. Peptide text beside a SMILES is read from it. X3 = N[C@@H](CC1CCCCC1)CN(CC(=O)[*:2])[*:1]; Nphe = O=C(O)CNCc1ccccc1 A value given as a limit tells only on which side of the number the result lay.

Assay [1] is filed under the species Mus musculus. Briefly: Potency (Emax) against electrically evoked contraction (twitch response) in mouse vas deferens. The format is functional. An outline of the steps: (§1)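 Mouse vas deferens held in Mg2+-free Krebs at 33 °C under 0.3 g resting tension. Field stimulation through platinum electrodes with supramaximal 1-ms pulses at 0.1 Hz, twitches recorded isotonically. After about 2 h equilibration, cumulative concentration-response curves built in 0.5 log steps up to 10 µM. pEC50 taken as the concentration giving half-maximal effect. Mean of at least 3 experiments.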

The species entered for assay [2] is Mus musculus. Briefly: Compound was tested for agonistic activity against electrically evoked contraction (twitch response) in mouse vas deferens. The format is functional, organism-based. An outline of the steps: as §1
The species entered for assay [3] is Mus musculus. In words: Compound was tested for the antagonistic activity on mouse vas deferens using NC(1-13)NH2 as agonist; NA means Inactive up to 10 uM. The format is functional, organism-based. An outline of the steps:
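Electrically stimulated mouse vas deferens (Mg2+-free Krebs, 33 °C, 0.1 Hz, 1-ms pulses). Antagonist at 10 µM added 15 min before a cumulative NC(1-13)NH2 concentration-response curve. pKB calculated with the Gaddum-Schild equation, assuming a slope of 1, from the concentration ratio. Mean of at least 3 experiments, with 95% confidence limits.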

For assay [4], the species on record is Mus musculus. In words: Compound was tested for agonistic activity against electrically evoked contraction (twitch response) in mouse vas deferens; NA means Inactive up to 10 uM. The format is functional, organism-based. Put shortly:
as §1

The species entered for assay [5] is Mus musculus. Briefly: Potency (Emax) against electrically evoked contraction (twitch response) in mouse vas deferens; NA means Inactive up to 10 uM. The format is functional, organism-based. Put shortly:
as §1

The target in a further assay is Nociceptin receptor (Mus musculus, UniProt P35377). In words: Affinity to nociceptin receptors on mouse forebrain membranes by [3H]NC-NH2 displacement. Put shortly: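 Forebrain membranes from male Swiss mice (25-30 g), homogenized in 50 mM Tris HCl, 2 mM EDTA, 100 µM PMSF, pH 7.4, then preincubated 30 min at 37 °C. Bound ligand separated by GF/C filtration. Ki obtained by nonlinear least-squares fitting.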
Sequence of Nociceptin receptor (P35377 whole entry): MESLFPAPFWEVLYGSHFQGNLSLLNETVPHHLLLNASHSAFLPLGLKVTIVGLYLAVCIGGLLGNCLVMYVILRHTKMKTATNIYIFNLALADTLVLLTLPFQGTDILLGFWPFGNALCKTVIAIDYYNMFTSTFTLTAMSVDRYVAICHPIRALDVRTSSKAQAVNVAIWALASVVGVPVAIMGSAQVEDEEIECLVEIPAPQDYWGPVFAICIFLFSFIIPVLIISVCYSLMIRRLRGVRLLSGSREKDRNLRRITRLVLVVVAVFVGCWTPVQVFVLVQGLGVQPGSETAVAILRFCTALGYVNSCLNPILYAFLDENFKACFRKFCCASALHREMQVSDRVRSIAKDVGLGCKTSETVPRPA

Usually Emax stands for the maximal effect, on the per cent scale that the assay sets. Broadly, the EC50 is the concentration that produces a half-maximal response. On to `C[C@H](NC(=O)CNC(=O)[C@@H](NC(=O)[C@H](Cc1ccccc1)NC(=O)CNC(=O)CNC(=O)[C@@H](N)Cc1ccccc1)[C@@H](C)O)C(=O)N[C@@H](CCCNC(=N)N)C(=O)N[C@@H](CCCCN)C(=O)N[C@@H](CO)C(=O)N[C@@H](C)C(=O)N[C@@H](CCCNC(=N)N)C(=O)N[C@@H](CCCCN)C(N)=O`, for which, in the assay listed under Mus musculus [1], the Emax is -84%. The same molecule gave a 50% effective concentration (EC50) in the assay listed under Mus musculus [2] of 15.8 nM.

Broadly, the Ki is the equilibrium dissociation constant of an inhibitor or competing ligand from its target. High values mean a looser hold on the target, low ones a stronger hold on the target. As for `Cc1ccc(CNCC(=O)NCC(=O)NCC(=O)N[C@@H](Cc2ccccc2)C(=O)N[C@H](C(=O)NCC(=O)N[C@@H](C)C(=O)N[C@@H](CCCN=C(N)N)C(=O)N[C@@H](CCCCN)C(=O)N[C@@H](CO)C(=O)N[C@@H](C)C(=O)N[C@@H](CCCN=C(N)N)C(=O)N[C@@H](CCCCN)C(N)=O)[C@@H](C)O)cc1`, the pKB entry in the assay filed under Mus musculus [3] was “inactive”. Also, the “Log EC50” value in the assay listed under Mus musculus [4] is “inactive”. In addition, the Emax entry in the assay filed under Mus musculus [5] was “inactive”. On Nociceptin receptor, this molecule gave an inhibition constant (Ki) of 2510 nM.

Take `C[C@H](NC(=O)CNC(=O)[C@@H](NC(=O)[C@H](Cc1ccccc1)NC(=O)CNC(=O)CNC(=O)CNCc1ccc(O)cc1)[C@@H](C)O)C(=O)N[C@@H](CCCN=C(N)N)C(=O)N[C@@H](CCCCN)C(=O)N[C@@H](CO)C(=O)N[C@@H](C)C(=O)N[C@@H](CCCN=C(N)N)C(=O)N[C@@H](CCCCN)C(N)=O`: the pKB result in the assay filed under Mus musculus [3] was “inactive”. Also, the “Log EC50” value in the assay listed under Mus musculus [4] was “inactive”. Moreover, the Emax entry in the assay listed under Mus musculus [5] is “inactive”. The same molecule gave a Ki on Nociceptin receptor of 3160 nM.

`CC(C)CNCC(=O)NCC(=O)NCC(=O)N[C@@H](Cc1ccccc1)C(=O)N[C@H](C(=O)NCC(=O)N[C@@H](C)C(=O)N[C@@H](CCCN=C(N)N)C(=O)N[C@@H](CCCCN)C(=O)N[C@@H](CO)C(=O)N[C@@H](C)C(=O)N[C@@H](CCCN=C(N)N)C(=O)N[C@@H](CCCCN)C(N)=O)[C@@H](C)O`: the pKB result in the assay listed under Mus musculus [3] was “inactive”. In the assay listed under Mus musculus [4], the “Log EC50” value was “inactive”. Also, in the assay listed under Mus musculus [5], the Emax entry is “inactive”. The same molecule gave a Ki on Nociceptin receptor of 2510 nM.

On to `C[C@H](NC(=O)CNC(=O)[C@@H](NC(=O)[C@H](Cc1ccccc1)NC(=O)CNC(=O)CNC(=O)CNCC1CCCCC1)[C@@H](C)O)C(=O)N[C@@H](CCCN=C(N)N)C(=O)N[C@@H](CCCCN)C(=O)N[C@@H](CO)C(=O)N[C@@H](C)C(=O)N[C@@H](CCCN=C(N)N)C(=O)N[C@@H](CCCCN)C(N)=O`, for which the pKB result in the assay filed under Mus musculus [3] was “inactive”. The “Log EC50” value in the assay filed under Mus musculus [4] was “inactive”. In the assay filed under Mus musculus [5], the Emax entry is “inactive”. Moreover, the Ki on Nociceptin receptor was 2510 nM.

For the molecule `C[C@H](NC(=O)CNC(=O)[C@@H](NC(=O)[C@H](Cc1ccccc1)NC(=O)CNC(=O)CNC(=O)[C@@H](N)Cc1ccccc1)[C@@H](C)O)C(=O)N[C@@H](CCCN=C(N)N)C(=O)N[C@@H](CCCCN)C(N)=O` (H-FGGFTGARK-NH2), in the assay listed under Mus musculus [3], the pKB result was “inactive”. Besides, the “Log EC50” value in the assay filed under Mus musculus [4] is “inactive”. Further, the Emax entry in the assay listed under Mus musculus [5] was “inactive”. Besides, the Ki at Nociceptin receptor is over 10000 nM.

For the molecule `C[C@H](NC(=O)CNC(=O)[C@@H](NC(=O)[C@H](Cc1ccccc1)NC(=O)CNC(=O)CNC(=O)CNCc1ccccc1)[C@@H](C)O)C(=O)N[C@@H](CCCN=C(N)N)C(=O)N[C@@H](CCCCN)C(=O)N[C@@H](CO)C(=O)N[C@@H](C)C(=O)N[C@@H](CCCN=C(N)N)C(N)=O` (H-[Nphe]GGFTGARKSAR-NH2), the pKB entry in the assay listed under Mus musculus [3] is “inactive”. The “Log EC50” value in the assay listed under Mus musculus [4] is “inactive”. Also, the Emax result in the assay filed under Mus musculus [5] is “inactive”. Moreover, the Ki on Nociceptin receptor was 3160 nM.

Consider `C[C@H](NC(=O)CNC(=O)[C@@H](NC(=O)[C@H](Cc1ccccc1)NC(=O)CNC(=O)CNC[C@@H](N)CC1CCCCC1)[C@@H](C)O)C(=O)N[C@@H](CCCN=C(N)N)C(=O)N[C@@H](CCCCN)C(=O)N[C@@H](CO)C(=O)N[C@@H](C)C(=O)N[C@@H](CCCN=C(N)N)C(=O)N[C@@H](CCCCN)C(N)=O` (H-[X3]GFTGARKSARK-NH2), for which the pKB entry in the assay listed under Mus musculus [3] was “inactive”. Besides, in the assay listed under Mus musculus [4], the “Log EC50” value was “inactive”. Moreover, the Emax entry in the assay listed under Mus musculus [5] was “inactive”. The affinity on Nociceptin receptor, expressed as Ki, was 316 nM.
